Results of several laboratories.
Compare with care: the assays were run in different laboratories.
Target: Calcium/calmodulin-dependent protein kinase type 1G (CAMK1G, Homo sapiens, UniProt Q96NX5)

| Structure (SMILES) | effect on | technique | concentration | remaining binding [%] |
| --- | --- | --- | --- | --- |
| C[C@H]1CCN(c2nccc(-c3cnn4ncccc34)n2)C1 | binding |  | 1 µM | 97 |
| O=C(Nc1ccc(Oc2ccc(F)cc2)cc1)N1CCc2ncccc2[C@H]1c1ccc(F)cc1 | cell-free assay | competition with immobilised ligand | 1 µM | 100 |
| O=C(Nc1c[nH]nc1C(=O)NC1CCNCC1)c1cc(F)cc(F)c1 | binding | competition with immobilised ligand | 1 µM | 83 |
| CN(C)c1ncc(F)c(-c2cnn3ncccc23)n1 | binding | competition with immobilised ligand | 1 µM | 96 |
| O=C(c1ccc(Nc2ncc(Cl)c(-c3ccc(Cl)s3)n2)cc1)N1CCC(N2CCCC2)CC1 | binding | competition with immobilised ligand | 1 µM | 80 |
| O=C(N1CCS(=O)(=O)CC1)N1C[C@H](c2ccc(OC(F)(F)F)cc2)C[C@H](c2nc(C3CC3)no2)C1 | cell-free assay | competition with immobilised ligand | 1 µM | 100 |
| FC(F)(F)Oc1cccc(-c2cnc3ccc(-c4ccncc4)nn23)c1 | cell-free assay | competition with immobilised ligand | 5 µM | 73 |
| O=C(NC[C@@H]1[C@H]2CN(C(=O)OCc3cc(C(F)(F)F)cc(C(F)(F)F)c3)C[C@@H]12)c1ccc2[nH]nnc2c1 | cell-free assay | competition with immobilised ligand | 1 µM | 100 |
| N[C@@H]1CCN(c2nccc(-c3cnn4ncccc34)n2)C1 | binding |  | 1 µM | 100 |
| COc1ncc2cc3ccccc3nc2c1C#N | cell-free assay | competition with immobilised ligand | 5 µM | 89 |
| F[C@@H]1CCN(c2nccc(-c3cnn4ncccc34)n2)C1 | binding |  | 1 µM | 100 |
| CNC(=O)[C@@H]1CC[C@@H](n2c(-c3ccc4cnccc4c3)nc3ccc(C(=O)NCc4cccc(C(N)=O)c4)cc32)C1 | binding | competition with immobilised ligand | 1 µM | 98 |
| CN(CCCC(F)(F)F)c1nccc(-c2cnn3ncccc23)n1 | binding |  | 1 µM | 100 |
| C[C@@H](c1ccc(-n2cnc3c(N)ncnc32)cc1)N1CCc2nn(C)c(Cc3ccccc3)c2C1=O | binding | competition with immobilised ligand | 0.1 µM | 95 |
| Nc1ncc2c(n1)-c1c([nH]c3ccc(C#CC4CC4)cc13)CCCC2 | binding | competition with immobilised ligand | 1 µM | 87 |
| COc1cc(-c2cn(C3CCc4ccccc4N(CC(F)(F)F)C3=O)nn2)ccc1-n1ccc(C)n1 (stereo not shown) | cell-free assay | competition with immobilised ligand | 1 µM | 100 |
| O=C(NCCCN1CCOCC1)c1ccc(Nc2ncc(Cl)c(-c3ccc(Cl)s3)n2)cc1 | binding | competition with immobilised ligand | 1 µM | 74 |
| COc1ccnn2ncc(-c3ccnc(N(C)C)n3)c12 | binding |  | 1 µM | 100 |
| CC(=O)N1CCC(c2ccc(C(=O)NC(=N)N)cc2C(F)(F)F)CC1 | cell-free assay | competition with immobilised ligand | 1 µM | 100 |
| c1cnn2ncc(-c3ccnc(N4CCC45COC5)n3)c2c1 | binding |  | 1 µM | 100 |
| O=C(c1ccc(Nc2nccc(-c3cc4ccccc4s3)n2)cc1)N1CCC(N2CCCC2)CC1 | binding | competition with immobilised ligand | 1 µM | 72 |
| CNCc1ccccc1-c1csc([C@H](C)Nc2nc(C)nc3cc(OC)c(OC)cc23)c1 | cell-free assay | competition with immobilised ligand | 1 µM | 96 |
